Rows were chosen to be rich in hits. Some 0.94% of all compounds tested hit in one or more screens of this group.
aDG glyco up – alpha-DG glycosylation activation; Pro5-aDG cells, alpha-DG glycosylation AlphaScreen (IIH6); 0% Pro5, 100% B10-LARGE cell signal; activation, % at 10 µM; 360,000 compounds, 0.22% hits; AID 624168;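 active = activation of at least 8% versus controls, or a plate z-score of at least 8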;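 note: Pro5 are CHO cells carrying HIG-tagged alpha-DG that lacks glycosylation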
PKA-R2B activ – PKA-R2B complex activation; P22694+P31323; PKA-R2B holoenzyme dissociation, Cy5-IP20 fluorescence polarization; R2B truncated from residue 108, S112A mutant; 0% DMSO only, 100% 113 µM cGMP; activation, % at 11.4 µM; 340,000 compounds, 0.079% hits; AID 504700;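 active = activation above a cutoff set at the mean over all compounds plus 3 SD, cut at about 18% in these data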;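 note: higher means more holoenzyme dissociation and a rise in polarization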
Target sequence (P31323 whole entry, looked up, other chains not shown, the tested form may be a part): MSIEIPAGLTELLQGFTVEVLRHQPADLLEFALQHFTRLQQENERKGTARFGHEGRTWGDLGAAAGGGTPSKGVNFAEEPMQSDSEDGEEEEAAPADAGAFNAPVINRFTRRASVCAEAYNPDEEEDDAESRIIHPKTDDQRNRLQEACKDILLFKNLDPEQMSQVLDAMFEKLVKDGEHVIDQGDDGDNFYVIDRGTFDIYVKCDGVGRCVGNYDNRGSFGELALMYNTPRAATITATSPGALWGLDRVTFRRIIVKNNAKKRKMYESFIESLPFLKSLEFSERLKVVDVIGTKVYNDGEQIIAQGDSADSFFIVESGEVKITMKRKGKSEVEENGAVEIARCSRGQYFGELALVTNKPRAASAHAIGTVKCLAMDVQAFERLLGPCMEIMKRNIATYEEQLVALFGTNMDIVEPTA
Fh CTSL1 inh – blocks F. hepatica cathepsin L1 in PFM18AAP counter-screen; AID 1906; recombinant F. hepatica cathepsin L1, Z-Leu-Arg-MCA fluorescence; inhibition, % at 5.96 µM; 300,000 compounds, 0.49% hits;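 active = inhibition above the mean of all tested compounds plus 3 SD, set per screening campaign, cut at about 17% in these data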;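 note: 0% = plate median of test compound wells and 100% = 1 µM Z-Phe-Ala-diazomethylketone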
UCH37 inh – inhibitors of human deubiquitinating enzyme UCH37 | purified proteasome/UCH37, Ub-AMC cleavage fluorescence | 330,000 compounds, 0.33% hits | Q9Y5K5 | inhibition, % (concentration not given with the values);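 active = mean inhibition over replicate wells above about 20%, limit read from the data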;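 note: 0% = compound-free wells with enzyme and 100% = wells lacking proteasome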
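Test system – human UCH37 enzyme supplied as purified proteasome complex · Incubation – 30 min preincubation with enzyme, 25 min cleavage at room temperature · Detection – AMC fluorescence from Ub-AMC cleavage, excitation 355 nm, emission 460 nm · Benchmarks – no-proteasome wells (full inhibition) and compound-free wells (no inhibition)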
PKA-R1A activ – activators of PKA-R1A complex; P00514+P68181; AID 504707; activation, % at 11.4 µM; PKA-R1A dissociation, Cy5-IP20 fluorescence polarization; scaled: DMSO 0%, 113 µM cGMP 100%; 340,000 compounds, 0.083% hits;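 active = percent activation above the mean of all tested compounds plus 3 SD, cut at about 19% in these data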;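 note: higher means more PKAc released from R1A so a rise in polarization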
UCH37 confirm – reconfirmed inhibitor of human deubiquitinase UCH37; Proteasome-bound UCH37, Ub-AMC cleavage fluorescence; shares compounds with UCH37 inh; 480 compounds, 27% hits; inhibition, % at 20 µM;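 active = average inhibition over replicates above about 50%, so the earlier screening hit is confirmed, limit read from the data; inactive = the rest, counted as false positives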;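 note: based on cleavage rate fitted by regression over a 30 min kinetic read; 0% = proteasome plus Ub-AMC and 100% = Ub-AMC without proteasome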
* marks the source's active call; other numbers are inactive results; / = no result given.

SMILES	aDG glyco up	PKA-R2B activ	Fh CTSL1 inh	UCH37 inh	PKA-R1A activ	UCH37 confirm
O=C(NC1CCCCCCC1)c1cc(COc2ccc3ncccc3c2)on1	2	-5	/	5	-3	/
CCSC1=C(C#N)C2(CCCC2)C(C#N)=C(N)N1	0	-2	0	43*	-6	13
CCCCCc1ccc(OCCCC[n+]2ccc(C)cc2)c(CCCCC)c1	0	1	0	29*	-5	43
Cn1cc(/C=C/c2cc[n+](C)cc2)c2cc(F)ccc21	0	-9	4	28*	-12	34
c1ccc(Cn2nnnc2C(c2ccccc2)N2CCN(c3nc4ccccc4s3)CC2)cc1 (centres undefined)	1	0	0	4	-2	/
CCOC(=O)c1c2c(n(C)c1C)C(=O)C(=O)c1ccc(Br)cc1-2	-1	-10	66*	56*	-3	70*
CC(=O)Nc1ccc(NC(=O)C(=O)NN=Cc2cccnc2)cc1	/	/	/	-13	/	/
Cc1cccc(NC(=O)CN2C(=O)S/C(=C\c3ccc(O)c([N+](=O)[O-])c3)C2=O)c1	0	-10	7	16	-12	/
COC(=O)C1=C(C)NC(C)=C(C(=O)OC)C1c1ccc(OC(=O)c2ccco2)cc1	0	-11	8	-8	5	/
O=C(NN=Cc1ccncc1)c1ccncc1	/	/	/	3	/	/
CN1CCS/C1=C\C=C1/SC(=S)N(CC(=O)O)C1=O	0	-1	/	39*	8	38
C/C(C=NNC(=O)c1cccs1)=C/c1ccccc1	/	/	/	4	/	/
O=C(NC1(O)C(=O)c2ccccc2C1=O)c1ccc(C(F)(F)F)cc1	0	/	57*	79*	/	69*
CCc1ccc(C(=O)NN=C(C)c2ccncc2)s1	/	/	/	5	/	/
COCCn1c(SCC(=O)NCCc2ccc(OC)c(OC)c2)nc2c([nH]c3ccccc32)c1=O	0	5	7	-3	-4	/
COc1ccc(S(=O)(=O)N2CCOCC2)cc1NC(=O)COC(=O)c1ccc([N+](=O)[O-])s1	0	-5	/	62*	-3	7
CC(=O)c1cccc(NC(=O)C2CCCC2)c1	0	0	-1	0	-7	/
CC(C)OCCCNC(=O)c1c(N)n(N=Cc2ccccn2)c2nc3ccccc3nc12	/	/	/	-6	/	/
CC(CC(=O)Nc1ccc2c(c1)OCCO2)=NNC(=O)c1cccc(O)c1	/	/	/	2	/	/
Cc1cc2ccccc2c(=O)n1CC(=O)NCCC1=CCCCC1	0	-3	3	55*	-4	67*
COc1ccccc1N(CC(=O)NN=Cc1ccccc1C(=O)O)S(C)(=O)=O	/	/	/	6	/	/
Cc1ccc(SCC(=O)OCC(=O)NCc2cccs2)cc1	0	-14	-4	3	-19	/
CCOC(=O)N1CCN(C2=C(NS(=O)(=O)c3ccc(NC(C)=O)cc3)C(=O)c3ccccc3C2=O)CC1	0	-8	-2	30*	4	15
Cc1ccsc1C=Nn1cnnc1	/	/	/	5	/	/
O=C(/C=C/c1ccccc1)N/C(=C/c1ccccc1)C(=O)N1CCOCC1	0	2	0	45*	-7	4
SMILES	aDG glyco up	PKA-R2B activ	Fh CTSL1 inh	UCH37 inh	PKA-R1A activ	UCH37 confirm
COC(=O)/C(N=Nc1cccc(C(F)(F)F)c1)=C(\C)O	0	-2	1	43*	-2	16
CC1Oc2ccccc2C=C1C=NNC(=O)c1ccncc1 (centres undefined)	/	/	/	4	/	/
CCOc1cc(N2CCOCC2)c(OCC)cc1NC(=O)COC(=O)c1ccccc1C	1	-6	-8	0	-11	/
O=C(COC(=O)c1ccc([N+](=O)[O-])s1)NCc1ccccc1	0	1	57*	39*	1	10
O=C(O)CC1S/C(=N/N=C/C=C/c2ccccc2)NC1=O (centres undefined)	0	-16	12	25*	-5	21
O=C1NC(=S)S/C1=C\C=C\c1ccc([N+](=O)[O-])o1	0	-6	/	28*	2	32
O=S(=O)(NCc1ccc(F)cc1)c1ccccc1Br	1	-10	/	35*	4	-11
Cc1ccc(/C=C/C(=O)N2CCN(S(=O)(=O)c3ccc(C)c(C)c3)CC2)o1	0	-4	6	0	0	/
NC(=O)Cn1cc(C=NNC(=O)c2ccc(Cn3cc(Cl)cn3)o2)c(-c2ccccc2)n1	/	/	/	-25	/	/
COc1ccc(C=NNC(=O)C(C)n2cnc3ccccc3c2=O)cc1 (centres undefined)	/	/	/	2	/	/
Nc1ncnc2c1ncn2[C@@H]1O[C@H](CO)[C@@H](O)[C@H]1O	0	9	-3	-2	-2	/
NC1=C(Br)C(=O)c2ccccc2C1=O	3.9*	-14	35*	34*	6	50
CC1(C)OC(=O)C(=Cc2ccc(-c3ccc(Cl)c(C(=O)O)c3)o2)C(=O)O1	0	-9	-5	2	-3	/
O=C1C2ON(c3ccccc3)C(c3ccncc3)C2C(=O)N1c1ccc(Br)cc1 (centres undefined)	0	5	-1	-1	-7	/
CCN(CC)S(=O)(=O)c1cccc(C(=O)NN=Cc2c(C)nn(-c3ccccc3)c2Cl)c1	/	/	/	3	/	/
CNC(=S)NN=C(C)c1cccc([N+](=O)[O-])c1	/	/	/	4	/	/
CN1C(=O)/C(=C\C=C2/CCCN2C)N(C)C1=S	0	-20	7	39*	-2	31
CCOC(=O)/C=C(\C)Sc1cc(O)c2ccccc2c1O	1	-4	/	81*	-17	82*
O=C(O)c1ccc(NC2=CC(=NS(=O)(=O)c3ccccc3)c3ccccc3C2=O)cc1	/	/	/	95*	/	98*
COc1ccc([C@H]2CC(=O)C=C(c3ccc(-c4ccccc4)c(F)c3)C2)cc1OC	0	-6	/	41*	5	7
NS(=O)(=O)c1ccc(N=Nc2c[nH]c(=O)c(O)c2)cc1	0	-8	-1	33*	1	40
COc1cc(C(=O)NCC(=O)NN=Cc2ccco2)cc(OC)c1OC	/	/	/	1	/	/
CN(C)/C=C/C1=C([N+](=O)[O-])C(c2cccc([N+](=O)[O-])c2)NC(=O)N1 (centres undefined)	0	3	2	27*	-4	21
CCN1/C(=C/C=C/c2oc3ccc(-c4ccccc4)cc3[n+]2CC)Oc2ccc(-c3ccccc3)cc21	0	3	-1	35*	13	76*
O=C1C(C2=C(O)c3ccccc3C2=O)=Nc2ccccc21	0	-9	15	85*	-11	103*

Screens: PubChem, several laboratories
